Test results from ChEMBL document CHEMBL2401716, “Design and stereoselective synthesis of novel isosteviol-fused pyrazolines and pyrazoles as potential anticancer agents” (Eur J Med Chem, 2013).
pIC50: −log10 of the molar value.

How the values were obtained:
Assay type in all cases: functional, cell-based
[1] = test system: A549; experiment: Antiproliferative activity against human A549 cells after 48 hrs by MTT assay; settings: A549, 48 h
Summary of the method: (§1)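 Cells seeded in 96-well plates and exposed to compounds for 48 h at 37 °C, 5% CO2. MTT (0.5 mg/mL) then added for 4 h. Supernatant removed, formazan dissolved in DMSO, and OD read at 570 nm. Cisplatin served as positive control.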

[2] = test system: SGC-7901; experiment: Antiproliferative activity against human SGC7901 cells after 48 hrs by MTT assay; settings: SGC-7901, 48 h; summary of the method: as §1
[3] = test system: HeLa; experiment: Antiproliferative activity against human HeLa cells after 48 hrs by MTT assay; summary of the method: as §1
[4] = test system: Raji; experiment: Antiproliferative activity against human Raji cells after 48 hrs by MTT assay
Summary of the method: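 Human B-lymphoma Raji line kept in RPMI-1640 with 10% FBS and 100 U/mL penicillin at 37 °C, 5% CO2, humidified. Cells were plated in 96 wells and treated with compounds for 48 h. MTT (0.5 mg/mL) was added for 4 h, then formazan was taken up in DMSO after supernatant removal and read at 570 nm. Cisplatin served as positive control.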

SMILES | pIC50 [1] | pIC50 [2] | pIC50 [3] | pIC50 [4]
CCOC(=O)[C@]1(C)CCC[C@@]2(C)[C@@H]3CC[C@@]4(C)C[C@]3(CC[C@@H]21)[C@@H]1CN(c2ccc([N+](=O)[O-])cc2)N=C14 | < 4.30 | < 4.30 | < 4.30 | < 4.30
CCOC(=O)[C@]1(C)CCC[C@@]2(C)[C@@H]3CC[C@@]4(C)C[C@]3(CC[C@@H]21)c1cnn(-c2c(C)cccc2C)c14 | 4.93 | 5.04 | 4.69 | 5.68
CCOC(=O)[C@]1(C)CCC[C@@]2(C)[C@@H]3CC[C@@]4(C)C[C@]3(CC[C@@H]21)c1cnn(-c2ccc(Cl)cc2)c14 | 4.45 | 5.07 | < 4.30 | 4.86
CCOC(=O)[C@]1(C)CCC[C@@]2(C)[C@@H]3CC[C@@]4(C)C[C@]3(CC[C@@H]21)[C@@H]1CN(c2cccc(F)c2)N=C14 | < 4.30 | < 4.30 | < 4.30 | 4.54
CCOC(=O)[C@]1(C)CCC[C@@]2(C)[C@@H]3CC[C@@]4(C)C[C@]3(CC[C@@H]21)[C@@H]1CN(c2ccccc2F)N=C14 | 4.49 | 4.46 | < 4.30 | 4.76
CCOC(=O)[C@]1(C)CCC[C@@]2(C)[C@@H]3CC[C@@]4(C)C[C@]3(CC[C@@H]21)[C@@H]1CN(c2ccccc2C)N=C14 | < 4.30 | < 4.30 | < 4.30 | 4.70
CCOC(=O)[C@]1(C)CCC[C@@]2(C)[C@@H]3CC[C@@]4(C)C[C@]3(CC[C@@H]21)[C@@H]1CN(c2cc(Cl)cc(Cl)c2)N=C14 | < 4.30 | < 4.30 | 4.61 | < 4.30
CCOC(=O)[C@]1(C)CCC[C@@]2(C)[C@@H]3CC[C@@]4(C)C[C@]3(CC[C@@H]21)c1cnn(-c2ccc(Cl)c(Cl)c2)c14 | < 4.30 | < 4.30 | < 4.30 | 4.77
CCOC(=O)[C@]1(C)CCC[C@@]2(C)[C@@H]3CC[C@@]4(C)C[C@]3(CC[C@@H]21)[C@@H]1CN(c2cccc(C)c2)N=C14 | < 4.30 | < 4.30 | < 4.30 | < 4.30
CCOC(=O)[C@]1(C)CCC[C@@]2(C)[C@@H]3CC[C@@]4(C)C[C@]3(CC[C@@H]21)c1cnn(-c2c(Cl)cccc2Cl)c14 | 4.48 | 4.57 | 4.46 | 5.24
CCOC(=O)[C@]1(C)CCC[C@@]2(C)[C@@H]3CC[C@@]4(C)C[C@]3(CC[C@@H]21)c1cnn(-c2cc(C)ccc2C)c14 | 4.77 | 4.48 | 4.46 | 5.10
CCOC(=O)[C@]1(C)CCC[C@@]2(C)[C@@H]3CC[C@@]4(C)C[C@]3(CC[C@@H]21)c1cnn(-c2ccccc2[N+](=O)[O-])c14 | 4.37 | 4.81 | < 4.30 | 4.84
CCOC(=O)[C@]1(C)CCC[C@@]2(C)[C@@H]3CC[C@@]4(C)C[C@]3(CC[C@@H]21)[C@@H]1CN(c2cccc(Br)c2)N=C14 | < 4.30 | < 4.30 | < 4.30 | 4.60
CCOC(=O)[C@]1(C)CCC[C@@]2(C)[C@@H]3CC[C@@]4(C)C[C@]3(CC[C@@H]21)c1cnn(-c2ccc(Br)cc2)c14 | 4.64 | 4.53 | < 4.30 | 5.32
CCOC(=O)[C@]1(C)CCC[C@@]2(C)[C@@H]3CC[C@@]4(C)C[C@]3(CC[C@@H]21)c1cnn(-c2ccc(F)cc2)c14 | 4.65 | 4.59 | < 4.30 | 5.15
CCOC(=O)[C@]1(C)CCC[C@@]2(C)[C@@H]3CC[C@@]4(C)C[C@]3(CC[C@@H]21)c1cnn(-c2ccc(Cl)cc2Cl)c14 | 5.50 | 5.57 | 4.87 | 5.96
CCOC(=O)[C@]1(C)CCC[C@@]2(C)[C@@H]3CC[C@@]4(C)C[C@]3(CC[C@@H]21)c1cnn(-c2ccc(C)cc2)c14 | 4.73 | 4.46 | < 4.30 | 5.06
CCOC(=O)[C@]1(C)CCC[C@@]2(C)[C@@H]3CC[C@@]4(C)C[C@]3(CC[C@@H]21)[C@@H]1CN(c2c(Cl)cccc2Cl)N=C14 | 4.94 | < 4.30 | < 4.30 | < 4.30
CCOC(=O)[C@]1(C)CCC[C@@]2(C)[C@@H]3CC[C@@]4(C)C[C@]3(CC[C@@H]21)[C@@H]1CN(c2ccccc2)N=C14 | 4.55 | < 4.30 | < 4.30 | 4.86
CCOC(=O)[C@]1(C)CCC[C@@]2(C)[C@@H]3CC[C@@]4(C)C[C@]3(CC[C@@H]21)[C@@H]1CN(c2cccc(C(F)(F)F)c2)N=C14 | < 4.30 | < 4.30 | < 4.30 | 5.14

SMILES | pIC50 [1] | pIC50 [2] | pIC50 [3] | pIC50 [4]
CCOC(=O)[C@]1(C)CCC[C@@]2(C)[C@@H]3CC[C@@]4(C)C[C@]3(CC[C@@H]21)c1cnn(-c2cccc([N+](=O)[O-])c2)c14 | < 4.30 | < 4.30 | < 4.30 | 5.13
CCOC(=O)[C@]1(C)CCC[C@@]2(C)[C@@H]3CC[C@@]4(C)C[C@]3(CC[C@@H]21)[C@@H]1CN(c2ccc(Br)cc2)N=C14 | < 4.30 | < 4.30 | < 4.30 | < 4.30
CCOC(=O)[C@]1(C)CCC[C@@]2(C)[C@@H]3CC[C@@]4(C)C[C@]3(CC[C@@H]21)c1cnn(-c2ccccc2Br)c14 | 4.76 | 4.52 | 4.39 | 4.95
CCOC(=O)[C@]1(C)CCC[C@@]2(C)[C@@H]3CC[C@@]4(C)C[C@]3(CC[C@@H]21)[C@@H]1CN(c2ccc(Cl)cc2Cl)N=C14 | < 4.30 | < 4.30 | < 4.30 | 4.64
CCOC(=O)[C@]1(C)CCC[C@@]2(C)[C@@H]3CC[C@@]4(C)C[C@]3(CC[C@@H]21)[C@@H]1CN(c2ccc(Cl)c(Cl)c2)N=C14 | < 4.30 | < 4.30 | < 4.30 | < 4.30
CCOC(=O)[C@]1(C)CCC[C@@]2(C)[C@@H]3CC[C@@]4(C)C[C@]3(CC[C@@H]21)c1cnn(-c2cccc(Cl)c2)c14 | 4.55 | 4.58 | < 4.30 | 5.02
CCOC(=O)[C@]1(C)CCC[C@@]2(C)[C@@H]3CC[C@@]4(C)C[C@]3(CC[C@@H]21)c1cnn(-c2cccc(Br)c2)c14 | 4.58 | 4.46 | < 4.30 | 5.49
CCOC(=O)[C@]1(C)CCC[C@@]2(C)[C@@H]3CC[C@@]4(C)C[C@]3(CC[C@@H]21)[C@@H]1CN(c2ccc(F)cc2)N=C14 | < 4.30 | < 4.30 | < 4.30 | 5.35
CCOC(=O)[C@]1(C)CCC[C@@]2(C)[C@@H]3CC[C@@]4(C)C[C@]3(CC[C@@H]21)c1cnn(-c2cc(F)ccc2F)c14 | < 4.30 | < 4.30 | < 4.30 | 5.15
CCOC(=O)[C@]1(C)CCC[C@@]2(C)[C@@H]3CC[C@@]4(C)C[C@]3(CC[C@@H]21)c1cnn(-c2ccccc2C)c14 | 4.72 | 4.45 | 4.82 | 5.11
CCOC(=O)[C@]1(C)CCC[C@@]2(C)[C@@H]3CC[C@@]4(C)C[C@]3(CC[C@@H]21)[C@@H]1CN(c2ccc(C)cc2)N=C14 | 4.86 | 4.53 | 4.54 | 5.41
CCOC(=O)[C@]1(C)CCC[C@@]2(C)[C@@H]3CC[C@@]4(C)C[C@]3(CC[C@@H]21)c1cnn(-c2cccc(F)c2)c14 | 4.72 | 4.45 | < 4.30 | 5.47
CCOC(=O)[C@]1(C)CCC[C@@]2(C)[C@@H]3CC[C@@]4(C)C[C@]3(CC[C@@H]21)[C@@H]1CN(c2ccc(Cl)cc2)N=C14 | < 4.30 | < 4.30 | < 4.30 | < 4.30
CCOC(=O)[C@]1(C)CCC[C@@]2(C)[C@@H]3CC[C@@]4(C)C[C@]3(CC[C@@H]21)c1cnn(-c2cccc(C)c2C)c14 | 4.74 | 4.71 | 4.43 | 5.49
CCOC(=O)[C@]1(C)CCC[C@@]2(C)[C@@H]3CC[C@@]4(C)C[C@]3(CC[C@@H]21)[C@@H]1CN(c2cccc(Cl)c2Cl)N=C14 | < 4.30 | < 4.30 | < 4.30 | 4.65
CCOC(=O)[C@]1(C)CCC[C@@]2(C)[C@@H]3CC[C@@]4(C)C[C@]3(CC[C@@H]21)[C@@H]1CN(c2ccccc2Cl)N=C14 | < 4.30 | < 4.30 | < 4.30 | < 4.30
CCOC(=O)[C@]1(C)CCC[C@@]2(C)[C@@H]3CC[C@@]4(C)C[C@]3(CC[C@@H]21)c1cnn(-c2cc(Cl)ccc2Cl)c14 | < 4.30 | < 4.30 | < 4.30 | 4.93
CCOC(=O)[C@]1(C)CCC[C@@]2(C)[C@@H]3CC[C@@]4(C)C[C@]3(CC[C@@H]21)[C@@H]1CN(c2cc(C)cc(C)c2)N=C14 | < 4.30 | < 4.30 | < 4.30 | < 4.30
CCOC(=O)[C@]1(C)CCC[C@@]2(C)[C@@H]3CC[C@@]4(C)C[C@]3(CC[C@@H]21)[C@@H]1CN(c2cc(C)ccc2C)N=C14 | < 4.30 | 4.65 | 4.52 | 4.90
